# Measurements as given in ChEMBL document CHEMBL1157638, “Fluorescent epigenetic small molecule induces expression of the tumor suppressor ras-association domain family 1A and inhibits human prostate xenograft” (J Med Chem, 2010).
# Activity calls are given as the source filed them. The calls are words filed in the database; no cut-off is given here.
# Tests used:
# NCI-H522 [1] = test: Growth inhibition of human NCI-H522 cells assessed as cell growth at 1 nM relative to untreated control; format: functional; conditions: read-out: Activity
# HCC 2998 [2] = test: Growth inhibition of human HCC2998 cells assessed as cell growth at 1 uM relative to untreated control; format: functional; conditions: read-out: Activity
# In short: (§1)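 Run externally at the National Cancer Institute as a 59-cell-line panel screen, with concentrations up to 100 μM. Growth was scored relative to control, where negative growth or total cell kill was possible. Data are in the Supporting Information.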
# HCT-116 = test: Growth inhibition of human HCT116 cells assessed as cell growth at 1 nM relative to untreated control; format: functional; conditions: read-out: Activity; in short: as §1
# ACHN = test: Growth inhibition of human ACHN cells assessed as cell growth at 1 uM relative to untreated control; format: functional; conditions: read-out: Activity
# 786-0 = test: Growth inhibition of human 786-0 cells assessed as cell growth at 10 uM relative to untreated control; format: functional; conditions: read-out: Activity
# BT-549 [3] = test: Growth inhibition of human BT549 cells; format: functional
# MOLT-4 [4] = test: Growth inhibition of human MOLT4 cells assessed as cell growth at 10 nM relative to untreated control; format: functional; conditions: read-out: Activity
# [5] = Growth inhibition of human Hs 578T cells assessed as cell growth at 100 nM relative to untreated control; format: functional; conditions: read-out: Activity
# SK-MEL-28 = test: Growth inhibition of human SK-MEL-28 cells assessed as cell growth at 1 nM relative to untreated control; format: functional; conditions: read-out: Activity
# BT-549 [6] = test: Growth inhibition of human BT549 cells assessed as cell growth at 10 nM relative to untreated control; format: functional; conditions: read-out: Activity
# HCC 2998 [7] = test: Growth inhibition of human HCC2998 cells assessed as cell growth at 10 nM relative to untreated control; format: functional; conditions: read-out: Activity; in short: as §1
# MCF7 = test: Growth inhibition of human MCF7 cells assessed as cell growth at 1 uM relative to untreated control; format: functional; conditions: read-out: Activity
# MDA-MB-435 [8] = test: Growth inhibition of human MDA-MB-435 cells assessed as cell growth at 10 nM relative to untreated control; format: functional; conditions: read-out: Activity
# K562 = test: Growth inhibition of human K562 cells; format: functional
# SF-295 [9] = test: Growth inhibition of human SF295 cells assessed as cell growth at 1 nM relative to untreated control; format: functional; conditions: read-out: Activity
# [10] = Growth inhibition of human […] cells assessed as cell growth at 1 nM relative to untreated control; format: functional; conditions: read-out: Activity
# NCI-H226 = test: Growth inhibition of human NCI-H226 cells assessed as cell growth at 10 nM relative to untreated control; format: functional; conditions: read-out: Activity
# LOX IMVI = test: Growth inhibition of human LOXIMVI cells assessed as cell growth at 10 nM relative to untreated control; format: functional; conditions: read-out: Activity
# Malme-3M = test: Growth inhibition of human MALME-3M cells assessed as cell growth at 100 nM relative to untreated control; format: functional; conditions: read-out: Activity
# SW-620 [11] = test: Growth inhibition of human SW620 cells; format: functional
# [12] = Growth inhibition of human Hs 578T cells assessed as cell growth at 1 uM relative to untreated control; format: functional; conditions: read-out: Activity
# NCI-H460 = test: Growth inhibition of human NCI-H460 cells assessed as cell growth at 1 uM relative to untreated control; format: functional; conditions: read-out: Activity
# MOLT-4 [13] = test: Growth inhibition of human MOLT4 cells assessed as cell growth at 1 uM relative to untreated control; format: functional; conditions: read-out: Activity
# A549 = test: Growth inhibition of human A549 cells assessed as cell growth at 10 uM relative to untreated control; format: functional; conditions: read-out: Activity
# BT-549 [14] = test: Growth inhibition of human BT549 cells assessed as cell growth at 1 nM relative to untreated control; format: functional; conditions: read-out: Activity
# SK-MEL-5 = test: Growth inhibition of human SK-MEL-5 cells assessed as cell growth at 10 nM relative to untreated control; format: functional; conditions: read-out: Activity
# SF-295 [15] = test: Growth inhibition of human SF295 cells assessed as cell growth at 1 uM relative to untreated control; format: functional; conditions: read-out: Activity
# HOP-62 = test: Growth inhibition of human HOP62 cells assessed as cell growth at 1 uM relative to untreated control; format: functional; conditions: read-out: Activity; in short: as §1
# BT-549 [16] = test: Growth inhibition of human BT549 cells assessed as cell growth at 10 uM relative to untreated control; format: functional; conditions: read-out: Activity
# CAKI-1 = test: Growth inhibition of human Caki1 cells assessed as cell growth at 100 nM relative to untreated control; format: functional; conditions: read-out: Activity; in short: as §1
# SNB-19 = test: Growth inhibition of human SNB19 cells; format: functional
# UACC-257 = test: Growth inhibition of human UACC257 cells assessed as cell growth at 10 nM relative to untreated control; format: functional; conditions: read-out: Activity
# SR [17] = test: Growth inhibition of human SR cells assessed as cell growth at 1 nM relative to untreated control; format: functional; conditions: read-out: Activity
# BT-549 [18] = test: Growth inhibition of human BT549 cells assessed as cell growth at 1 uM relative to untreated control; format: functional; conditions: read-out: Activity
# RXF 393 = test: Growth inhibition of human RXF393 cells assessed as cell growth at 1 nM relative to untreated control; format: functional; conditions: read-out: Activity
# SW-620 [19] = test: Growth inhibition of human SW620 cells assessed as cell growth at 100 nM relative to untreated control; format: functional; conditions: read-out: Activity
# PC-3 = test: Cytostatic against human PC3 cells up to 30 uM after 24 hrs by trypan blue exclusion method; format: functional, cell-based
# In short: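 PC-3 cells were seeded in triplicate at 1.5 × 10⁴ cells/well and grown in phenol red-free IMEM with 10% FBS at 37 °C, 5% CO₂. After 24 h they were treated with DMSO or 1, 5, 15, 30 or 60 μM compound for 24 h. Cells were then trypsinized, and live and dead cells were counted by 0.4% trypan blue exclusion on a hemocytometer. Values are mean ± SEM of three independent observations.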
# NCI-H522 [20] = test: Growth inhibition of human NCI-H522 cells; format: functional
# HT-29 = test: Growth inhibition of human HT-29 cells assessed as cell growth at 1 nM relative to untreated control; format: functional; conditions: read-out: Activity
# MOLT-4 [21] = test: Growth inhibition of human MOLT4 cells assessed as cell growth at 100 nM relative to untreated control; format: functional; conditions: read-out: Activity
# T47D = test: Growth inhibition of human T47D cells assessed as cell growth at 1 nM relative to untreated control; format: functional; conditions: read-out: Activity
# SW-620 [22] = test: Growth inhibition of human SW620 cells assessed as cell growth at 1 nM relative to untreated control; format: functional; conditions: read-out: Activity
# U-251 = test: Growth inhibition of human U251 cells assessed as cell growth at 10 nM relative to untreated control; format: functional; conditions: read-out: Activity
# MDA-MB-435 [23] = test: Growth inhibition of human MDA-MB-435 cells; format: functional; conditions: read-out: LC50 (the source's name)
# SR [24] = test: Growth inhibition of human SR cells assessed as cell growth at 1 uM relative to untreated control; format: functional; conditions: read-out: Activity
# HCT-15 = test: Growth inhibition of human HCT15 cells assessed as cell growth at 100 nM relative to untreated control; format: functional; conditions: read-out: Activity; in short: as §1
# [25] = read-out: LC50 (the source's name)
smiles,measurement,setting,value
COc1ccc2c(c1)[nH]c1c(C)c(OS(=O)(=O)c3cccc4c(N(C)C)cccc34)ccc12,growth at 0.001 µM,NCI-H522 [1],109%
same,growth at 1 µM,HCC 2998 [2],52%
same,growth at 0.001 µM,HCT-116,100%
same,growth at 1 µM,ACHN,43%
same,growth at 10 µM,786-0,6%
same,GI50,BT-549 [3],5.08 µM
same,TGI,BT-549 [3],> 100 µM
same,CC50,BT-549 [3]; [25],> 100 µM
same,growth at 0.01 µM,MOLT-4 [4],97%
same,growth at 0.1 µM,[5],88%
same,growth at 0.001 µM,SK-MEL-28,99%
same,growth at 0.01 µM,BT-549 [6],90%
same,growth at 0.01 µM,HCC 2998 [7],101%
same,growth at 1 µM,MCF7,10%
same,growth at 0.01 µM,MDA-MB-435 [8],95%
same,GI50,K562,3.01 µM
same,TGI,K562,> 100 µM
same,CC50,K562; [25],> 100 µM
same,growth at 0.001 µM,SF-295 [9],94%
same,growth at 0.001 µM,[10],99%
same,growth at 0.01 µM,NCI-H226,88%
same,growth at 0.01 µM,LOX IMVI,92%
same,growth at 0.1 µM,Malme-3M,85%
same,GI50,SW-620 [11],4.32 µM
same,TGI,SW-620 [11],> 100 µM
same,CC50,SW-620 [11]; [25],> 100 µM
same,growth at 1 µM,[12],20%
same,growth at 1 µM,NCI-H460,9%
same,growth at 1 µM,MOLT-4 [13],20%
same,growth at 10 µM,A549,12%
same,growth at 0.001 µM,BT-549 [14],100%
same,growth at 0.01 µM,SK-MEL-5,86%
same,growth at 1 µM,SF-295 [15],15%
same,growth at 1 µM,HOP-62,55%
same,growth at 10 µM,BT-549 [16],13%
same,growth at 0.1 µM,CAKI-1,81%
same,GI50,SNB-19,7.88 µM
same,TGI,SNB-19,> 100 µM
same,CC50,SNB-19; [25],> 100 µM
same,growth at 0.01 µM,UACC-257,109%
same,growth at 0.001 µM,SR [17],102%
same,growth at 1 µM,BT-549 [18],37%
same,growth at 0.001 µM,RXF 393,103%
same,growth at 0.1 µM,SW-620 [19],95%
same,Activity,PC-3,Active
same,GI50,NCI-H522 [20],9.97 µM
same,TGI,NCI-H522 [20],> 100 µM
same,CC50,NCI-H522 [20]; [25],> 100 µM
same,growth at 0.001 µM,HT-29,98%
same,growth at 0.1 µM,MOLT-4 [21],99%
same,growth at 0.001 µM,T47D,95%
same,growth at 0.001 µM,SW-620 [22],103%
same,growth at 0.01 µM,U-251,98%
same,CC50,MDA-MB-435 [23],> 100 µM
same,growth at 1 µM,SR [24],13%
same,growth at 0.1 µM,HCT-15,92%
